# Bioassay records from PubChem.
# Only some compounds are listed: those with a hit (about 1.8% of all), similar ones and a draw of the others.
# DAGLB inh = blocks human DAGLB lipase activity. HEK293T DAGLB membrane lysate, EnzChek fluorogenic substrate. AID 504411. inhibition, % at 5.17 µM. Q8NCG7. 0.059% of 340,000 active; in the data active means inhibition above about 34%;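 further: 0% = enzyme with vehicle and 100% = wells lacking enzyme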
# Target sequence (Q8NCG7 whole entry, looked up): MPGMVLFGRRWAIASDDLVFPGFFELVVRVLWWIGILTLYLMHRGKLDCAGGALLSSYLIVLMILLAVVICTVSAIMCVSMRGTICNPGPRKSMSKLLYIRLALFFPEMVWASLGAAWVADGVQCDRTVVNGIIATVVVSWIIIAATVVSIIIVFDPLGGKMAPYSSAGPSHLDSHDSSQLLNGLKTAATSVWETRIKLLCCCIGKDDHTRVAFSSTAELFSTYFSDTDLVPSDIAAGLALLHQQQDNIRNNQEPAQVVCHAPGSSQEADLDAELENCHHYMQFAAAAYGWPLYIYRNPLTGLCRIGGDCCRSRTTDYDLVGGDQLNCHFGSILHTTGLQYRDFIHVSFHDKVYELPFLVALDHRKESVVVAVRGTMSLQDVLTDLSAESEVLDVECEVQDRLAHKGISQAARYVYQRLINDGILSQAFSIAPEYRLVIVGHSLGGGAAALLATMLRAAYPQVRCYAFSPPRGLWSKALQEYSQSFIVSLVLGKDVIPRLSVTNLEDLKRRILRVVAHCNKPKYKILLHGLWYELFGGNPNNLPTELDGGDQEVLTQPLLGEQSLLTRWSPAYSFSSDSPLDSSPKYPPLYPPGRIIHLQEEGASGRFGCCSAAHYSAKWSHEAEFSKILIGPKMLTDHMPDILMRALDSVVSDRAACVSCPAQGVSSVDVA
# MsrA inhibitor = inhibitors of bovine MsrA; purified bovine MsrA, absorbance read-out; inhibition, % at 15.5 µM; 0.75% of 360,000 active; AID 651718;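 further: 0% = vehicle wells with enzyme and 100% = reference inhibitor wells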
# MT1-MMP act inh = MT1-MMP (human) activation inhibition; P50281; HT1080 RFP-PRO-GFP cells, GFP/RFP ratio fluorescence, overnight; percent of plate control window, DMSO zero; GFP/RFP ratio change, % at 20 µM; 0.061% of 360,000 active; AID 651647;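 active means GFP/RFP ratio change of at least 30% with cell ATP level not reduced by more than half and red fluorescence within 50% of control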
#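 Compound: 20 µM single dose, 1% DMSO / System: HT1080 RFP-PRO-GFP cells / Controls: DMSO and RFP-L50D-GFP cell wells / Read-out basis: GFP/RFP fluorescence ratio / Schedule: overnight compound exposure at 37 °C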
# MsrA act = activates bovine MsrA enzyme | AID 602163 | purified bovine MsrA, absorbance read-out | 0.3% of 360,000 active | activation, % at 10.6 µM; in the data active means activation above about 7.5%;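 further: 0% = vehicle and 100% = reference activator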
# MIN6 prolif = induces beta-cell replication in MIN6 cells. MIN6 cells proliferation, ATPlite luminescence, 48 h; cells starved in 0.2% serum; 100% = growth in 10% serum. proliferation, % at 10 µM. 0.29% of 330,000 active;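 active means compounds whose signal lies at least 3.5 SD above the mean of all wells on their plate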;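 further: 0% = DMSO-treated cells in low-serum medium and 100% = 10% serum control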
# SKN-1 block = blocks SKN-1 activity in C. elegans; C. elegans VP596 Pgst-4::GFP/RFP ratio, acrylamide-induced, 24 h; inhibition, % at 21.8 µM; 0.49% of 360,000 active; AID 624304;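 active means interference check ratio from 0.5 to 1.5 plus GFP to RFP signal ratio inhibition reaching or exceeding a fixed threshold, cut at about 30% in these data, passing the limit was not always enough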
# MsrA inh confirm = confirmation of bovine MsrA inhibitors; 41% of 2,300 active; shares compounds with MsrA inhibitor; purified bovine MsrA, absorbance read-out; AID 651822; inhibition, % at 15.5 µM;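 further: coupled to thioredoxin reductase with NADPH and selenocystamine and DMSO as substrate; 0% = vehicle only and 100% = full effect of reference inhibitor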
# * marks the source's active call; other numbers are inactive results; / = no result shown. Unless noted, no stated cut-off is given here; in the data, active means inhibition above about 4.5%; inactive means the rest.
SMILES,DAGLB inh,MsrA inhibitor,MT1-MMP act inh,MsrA act,MIN6 prolif,SKN-1 block,MsrA inh confirm
COc1ccc(/C=C/C(=O)Nc2nc(C)c(C(=O)N(C)C)s2)cc1,-3,5.4*,-4,-6,-1,-2,6.5*
Nc1nnc(N2CCCCC2)s1,0,-1,4,-1,0,2,/
CN(/N=C/c1ccncc1)c1cnc2ccccc2n1,-5,4.7*,-2,-17,-2,16,4
O=c1[nH]c(=S)c2c(n1-c1ccccc1)CCC2,2,5.8*,6,-6,1,-5,3
CCC1SC2=NC(C)=C(C(=O)OCCOC)C(c3ccc(C(=O)OC)cc3)N2C1=O (stereo not drawn),-2,4.9*,-44,-2,1,1,2
Oc1ccc(/C=N/Nc2ccc(Cl)nn2)cc1O,2,4.9*,1,-10,-5,-4,4
Oc1ccc(NCc2ccccc2OCc2ccccc2F)cc1,2,1,23,-2,-4,17,/
CCCCNc1ccc2c(c1)OC[C@H](C)NS2(=O)=O,/,0,/,/,/,/,/
COc1ccc(/C=C/C(=O)c2ccc(O)cc2)cc1,-7,5.2*,0,-10,-4,-4,4
CCOC(=O)c1ccc(-c2c(C)cc3oc(=O)cc(-c4ccccc4)c3c2C)cc1,-12,1,-10,-2,/,-11,/
Cc1cc(C(F)(F)F)n2nc(-c3sccc3-n3cccc3)cc2n1,-3,0,2,-6,-3,-18,/
CCOC(=O)c1cc(C(=O)OCC)c(=O)[nH]c1N1CCCC1,0,6.8*,0,-11,3,7,4
CN(Cc1ccccc1)c1oc(-c2ccco2)nc1C#N,0,2,0,0,-2,1,/
CC(C)C(=O)Nc1cc(C(F)(F)F)ccc1N1CCOCC1,4,2,4,0,2,7,/
CN(C)c1ccc(/C=C/C=N/Nc2nc(N3CCOCC3)nc(N3CCOCC3)n2)cc1,3,6.0*,-7,-3,0,7,4
COc1ccc2nc3oc(C(=O)NCc4cccs4)cc3cc2c1,-3,0,0,-6,4,-7,/
COc1ccc(/C=C/c2cc(-c3ccc(C)cc3)o[n+]2C)cc1,4,5.0*,-27,-6,-6,17,4
CCN(CC)CCCN1C(=O)C(=O)/C(=C(/O)c2ccccc2)C1c1cc(OC)ccc1OC (stereo not drawn),1,19*,11,-1,-1,1,6.4*
O=C(N/N=C\C=C\c1ccc2c(c1)OCO2)C1COc2ccccc2O1 (stereo not drawn),-3,4.8*,-1,-11,1,-3,3
Cc1[nH]c(C(=O)N/N=C/c2ccc(C(=O)O)cc2)c(C)c1C(=O)N/N=C/c1ccc(C(=O)O)cc1,2,9.9*,4,-16,-2,-2,9.4*
CCc1cc2c(nc1CC)CCCN2Cc1ccc(Br)cc1,/,1,/,/,/,/,/
NC(=S)N/N=C/c1ccc(-c2ccccc2)o1,1,6.7*,0,-5,-4,-3,4
O=Cc1ccccc1-n1cccn1,0,0,2,-3,0,-4,/
CN=Cc1nc(-c2ccccc2)oc1O,-3,9.9*,0,-12,-2,12,7.3*
CCC1=NN2C(=N)/C(=C\c3ccc(SCc4ccco4)o3)C(=O)N=C2S1,9,0,-40,-4,1,50,/
SMILES,DAGLB inh,MsrA inhibitor,MT1-MMP act inh,MsrA act,MIN6 prolif,SKN-1 block,MsrA inh confirm
CC(=O)Oc1ccc(/C=N/NC2=NS(=O)(=O)c3ccccc32)cc1,-2,3,-4,-2,-2,5,/
CCCCC1OC(CCc2ccccc2)CC2=C1C(=O)OC(C)(C)O2 (stereo not drawn),/,-1,/,/,/,/,/
CNC(=S)N/N=C/c1cc(Br)cc(Br)c1O,17,0,4,-2,0,10,/
CCN(CC)CCN1C(=O)C(=O)/C(=C(/O)c2ccc(C)cc2)C1c1cccnc1 (stereo not drawn),-3,5.9*,0,-3,-4,-16,0
O=C(c1cnc2sccn2c1=O)N(Cc1ccccc1)c1ccccn1,2,5.0*,0,-4,-2,-3,3
CN(C)c1ccc(/C=N/NC(=O)CNC(=O)/C=C/c2ccco2)cc1,1,6.7*,-1,-7,-3,8,7.1*
COc1ccccc1CNC(=O)CN(C)S(=O)(=O)c1ccc(Br)s1,-2,0,1,-1,0,7,/
CCCCOCC1CN(CCCC)S(=O)(=O)c2c(cccc2Sc2ccc(SC)cc2)O1 (stereo not drawn),/,1,/,/,/,/,/
CCc1nccn1C(=O)c1cnn2c(C(F)F)cc(-c3ccc(C)cc3)nc12,-4,4.8*,-1,-9,-1,-4,26*
C=CCc1c(C)nc(C)nc1N/N=C/c1ccc(N(C)C)cc1,-5,6.8*,4,-15,2,-9,5.0*
COc1cc(/C=N/Nc2ccc(C(=O)O)cc2)ccc1O,0,7.1*,2,-6,1,7,5.1*
CN(CC(=O)Nc1ccccc1Cl)C(=O)COC(=O)c1cccs1,-2,1,-1,-10,-2,-16,/
CCCCN1CC(COCc2ccccc2)Oc2cccc(Sc3ccc(OC)c(OC)c3)c2S1(=O)=O (stereo not drawn),/,2,/,/,/,/,/
COc1cc(/C=N/Nc2nc(N3CCCC3)nc(N3CCCC3)n2)ccc1O,3,5.2*,4,-13,-1,-11,2
O=c1cc(-c2ccc(O)cc2)oc2ccc(O)cc12,12,5.5*,0,-2,3,-10,2
COc1ccc(CNC[C@H]2O[C@@H](n3ccc(=O)[nH]c3=O)[C@H](O)[C@@H]2O)cc1OC,-2,0,5,-2,/,-1,/
CC(=NCc1cccc(Cl)c1)c1nc(-c2ccco2)oc1O,1,5.9*,3,-6,0,13,2
O=C(Nc1ccc2nc(-c3ccc(Br)o3)[nH]c2c1)c1ccco1,0,6.5*,6,-9,-2,-22,6.6*
NC(=O)c1cccc(-c2ccnc3c2CC(C(=O)Nc2cccc(C(F)(F)F)c2)O3)c1 (stereo not drawn),/,2,4,-3,/,7,/
O=C(N[C@H](C(=O)N1CCC[C@H]1C(=O)NC1CCCC1)C1CCCCC1)c1nccs1,/,3,/,/,/,/,/
Cn1cccc1CN1CCC[C@]2(N[C@H](c3ccccc3)[C@@H]3C(=O)N(Cc4ccccc4)C(=O)[C@@H]32)C1=O,0,1,3,-5,/,-3,/
